System: MS2 coat protein
Assay: apparent Kd, MS2 coat protein; higher = weaker binding; RNA-MaP array; FMN 200 µM where present
How it was run: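 Green signal from SNAP-549-labelled MS2 coat protein was normalised to red-channel RNA signal and to the median Fmax of control clusters. The protein was titrated from 0.7 or 1.5 nM, doubling to 3 µM, without and then with constant ligand, over designs transcribed by stalled E. coli RNA polymerase on Illumina sequencing-chip clusters, in 100 mM Tris-HCl pH 7.5, 80 mM KCl, 4 mM MgCl2, BSA, DTT, yeast tRNA and Tween-20. The apparent Kd is the median of filtered per-cluster binding-curve fits.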

[1] = designed as: ON switch for flavin mononucleotide, no ligand
[2] = ligand present: flavin mononucleotide, designed as: ON switch for flavin mononucleotide
[3] = designed as: OFF switch for flavin mononucleotide, no ligand
[4] = ligand present: flavin mononucleotide, designed as: OFF switch for flavin mononucleotide

Sequence	apparent Kd [1] [nM]	apparent Kd [2] [nM]	apparent Kd [3] [nM]	apparent Kd [4] [nM]
AUGAAGAGGCAAGGAUAUCGAGUGCUGGGCCUAUACAUGAGGAUCACCCAUGUCCUGGCAGGACGUGAGAAGGUGUAUCUAAUA	217	343	–	–
UGUAUACAUGAGGAUCACCCAUGUCAACGUAGUCGAGGAUAUGGGCAGCCGUGAGGCGUACCAGAAGGCGAAGAGG	86.5	19.4	–	–
AUGCGGUCAGGAUAUGCAUGGCGGGACUUGCGUCGUGGCGUGGAGAAGGGACAUGAGGAUCACCCAUGUGGAGU	–	–	79	45.2
AAAAUACAUGAGGAUCACCCAUGUUAGGAUAUCCAAGGUCUAACCCUCAGGGUUAGACGGAGAAGGGAUGUGGU	–	–	60.8	61.6
UGUUGUUGAUAGGAUAUACUUGUAGGAGUUGUAGUAGAAGGAUCUACAUGAGGAUCACCCAUGUAGGAGUGAGU	–	–	17.5	17.2
UAUUUAUAAUAUAUUAACAUGAGGAUCACCCAUGUCGCUAGACAGGAUAUAUUUUAUUUUUUUAAGUAGAAGGGUCAUAUAUUU	68	85.9	–	–
ACUGGUGCAGGAUAUGCAAUCGUGCUUCGGCACGUAAGAUCACAUGAGGAUCACCCAUGUAGAAGGGCACCAGU	–	–	20.3	65.7
GUUUUGUAAGAGAAGGAGGACUUCAUGAGGAUCACCCAUGUGUUAGUACUUAGGAUAUUUGACAACAUGAGGAUCACCCAUGUC	57.8	57.9	–	–
UAUAUAUAGGCAGGAUAUACAUGUAUAUAUAAUAUAUUAUAUAAUAUAACAUGAGGAUCACCCAUGUAGAAGGGCCAUAAUAUA	–	–	58.4	83.7
UAAUAAUAGUGAGGAUAUAGUUAUUAUAAUAUACUAGAAGGUACACAUGAGGAUCACCCAUGUUUUAUAAUUUGUAAUUUAAAU	–	–	23.2	20.5
AGAACAUGAGGAUCACCCAUGUAAAGGUCGGUCAAUAAGGGUGAGGAUAUGCUUAAAAUAAGGUAGCAGAAGGUACUUGGUGCA	398	508	–	–
UGCUAGGACCUAGGAUAUCCUGGGUUGGUGGUGCUUGAUGACCGGACAUGAGGAUCACCCAUGUAGGAGAAGGAGGUUGUUAAG	–	–	61.2	100
AUUUAGUGCGAGAAGGCGUGGUCACAUGAGGAUCACCCAUGUCAGUACACGAGGAUAUCGAUCCGCUAUGUAAAUAUAUGCGGC	78	7.51	–	–
GUGGUACAUGAGGAUCACCCAUGUUAGGAUAUCGCGUGAGGUUUUACUUCCGCACACACGAGAAGGGACGUCUU	–	–	32.9	28
UAGACGUUGCAGAAGGUUAUUUUUAUAACGUGCCACUUGACAUGAGGAUCACCCAUGUAAUUGAUGAAGGAUAUGCAACGGUAG	–	–	6.34	5.83
GGGAGACAUGAGGAUCACCCAUGUGAAAACGUGCGAGGAUAUGUAUGGAAACCAUACUGUACAGAAGGCGUUUGUC	50.2	47.7	–	–
GGACAUCCCACAGGAUAUGCUGGACUUUGUCCAGCAGAAGGGUGAAAUACAUGAGGAUCACCCAUGUGGAUGUCCAUAUUUAAU	747	253	–	–
CUUAUUAAACAAGGAUAUCAUUUGUGUACAAGUUUUACAUGAGGAUCACCCAUGUUAAAUGGUUUUGAGAAGGUGUUUAGAACU	58.4	31.5	–	–
GCGUACUGAGGAUAUACAUGAGGAUCACCCAUGUGACACAGCGUUUAGUGAUGAAUUUGUAGAAGGCAGUAGGC	–	–	146	219
AAACAAGAAGGAUAUACAUUAUCGGAUCUUCCGGCAAUGCCACAUGAGGAUCACCCAUGUAGAAGGUCUAAAUU	–	–	12.3	18.9
UGGAUCAUCGGAGGAUAUCAUGUAGAUACAUGAGGAUCACCCAUGUCGUACGAGAGUACGGAGAUUGAGAAGGCCGAUGAUCCU	31.6	14.8	–	–

Sequence	apparent Kd [1] [nM]	apparent Kd [2] [nM]	apparent Kd [3] [nM]	apparent Kd [4] [nM]
GUAGCAUUGAGAGGAUAUCCAUAUCCGAAAGGGACAUGAGGAUCACCCAUGUCGCGAAAGCGGUGGGAGAAGGCUCUAUGCUAC	4.92	5.01	–	–
CGAUGCAGAGGAUAUACAUGAGGAUCACCCAUGUACCUACUCGGGCGUCCUCUUAGAUGUAGAAGGCUGACACU	–	–	62.6	72
UGUCGGAGGAGAGGAUAUUACAUGAGGAUCACCCAUGUAUGAACCAAUAGCUGGAAACAGCAAUGUAAGAAGGCUGCUCCGACA	–	–	8.17	81.4
UUAAAUCGAAACAUGAGGAUCACCCAUGUGUUGUAAUUAAUAUAGGAUAUGUGUAUACUUUUAUAACAGAAGGAUGAUAAUACU	22.2	16.9	–	–
AGACUGCGUAGAAUUAGCAGCCGGCAGGAUAUGACAUGAGGAUCACCCAUGUGAACUCCAUUGGGUCAGAAGGGCCACGACACA	–	–	21.8	147
GUAGCAUGCCAAGGAUAUUCAUAUAGUAGGCAAACAUGAGGAUCACCCAUGUAGUGAGAGCCCUGGGAGAAGGUGGGAUGCUAC	17.9	16.1	–	–
UUGGACGUCGUAGGAUAUGUAGGAUAUUCCUACAUGAGGAUCACCCAUGUUGACUUGGAAGAAGGACAGAAGGACGAUGUCCAU	22	4.06	–	–
CUGAAUCGAGGAUAUUGUACUGCUGACAUGAGGAUCACCCAUGUAUGUUAACUCGGCCGUCGAGAAGGCGAACAUA	–	–	27.6	18
CUCGGACAUGAGGAUCACCCAUGUGAGGAUAUGGCGCUAUCGUCAUUAGACGAUUGCGCCAGAAGGCACAAAUG	–	–	85.2	268
UGUCGGAGCAGAGGAUAUUACAUGAGGAUCACCCAUGUAUGAACCAAUAGCUGGAAAGAGCAAUGUAAGAAGGCUGCUCCGACA	–	–	19.7	181
GUCGGAAACGACAAAAGUAGCAUACGAGAAGGCUGAUCCACGACAUGAGGAUCACCCAUGUACUUAGAGGAUAUUGGAUGCUAC	110	26.1	–	–
CGAUAGUGUAGUUAUCCGUAGCGAACAUGAGGAUCACCCAUGUAGGAUAUGUUACUAAACUAGUAACAGAAGGGCGUGAGUCUU	–	–	30.2	30.6
GUUUAUUAUUAGAAGGUGCCAGCGAGAGCUGCACAUGAGGAUCACCCAUGUUGUCGGUGACGACGCAAGGAUAUGGUGGUGGAU	300	91.5	–	–
UUGUUGUGAGGAUAUCCAAUAUAUGACAUGAGGAUCACCCAUGUUUCCACUCGUACCUCCGGAGAAGGCACUUGGU	–	–	35.5	29.1
UACAUUGCUUAGAAGGGAUAUAUAUAAUUUUAGUCAGGAUAUAGAUACAGUACAACAUGAGGACAUGAGGAUCACCCAUGUAUU	25.9	18.4	–	–
ACUAACGAAGGAUAUACUAACGAAACUAAUGCAUAGAUAAAACAUGAGGAUCACCCAUGUAGAAGGUCGAGACU	–	–	22.5	25.5
AAAAUACAUGAGGAUCACCCAUGUGAAAAUAUGGGAGGAUAUACCGAAAAAAAAAAAAAGGUAGAAGGCCCAAAAA	22.5	32.5	–	–
GGAGCAGGGUCAGGAUAUGUAGGUAGACGGCAAAUAGAAGGGACAUGAGGAUCACCCAUGUAACAUUAAAAUGAAGCAAGGGAG	–	–	66.4	71.5
CCUAAGGACACAGGAUAUAGCGCGGUGGCUGGGCUCCAACGGCGAGCGACGCUAGAAGGGUGACCACAUGAGGAUCACCCAUGU	517	122	–	–
AAAUACAGAGGAUAUGUACGAAUUGACAUGAGGAUCACCCAUGUGACUUCGUGCACUUUGACAGAAGGCUGGGAAU	–	–	16.8	32.7
AGUACUACAGGAUAUACGAGGGAGGUCCACGUGAACCUUUUACAUGAGGAUCACCCAUGUAGAAGGGUAGUACA	–	–	68.3	16.5

From the EternaBench riboswitch data
